Reference: the M2OR odorant receptor database

Legend:
Conditions in all cases: stereoisomer not certain
OR10G2 (Homo sapiens) = biological target: T1, OR10G2 (Homo sapiens) (UniProt Q8NGC3)
T1 sequence (whole entry): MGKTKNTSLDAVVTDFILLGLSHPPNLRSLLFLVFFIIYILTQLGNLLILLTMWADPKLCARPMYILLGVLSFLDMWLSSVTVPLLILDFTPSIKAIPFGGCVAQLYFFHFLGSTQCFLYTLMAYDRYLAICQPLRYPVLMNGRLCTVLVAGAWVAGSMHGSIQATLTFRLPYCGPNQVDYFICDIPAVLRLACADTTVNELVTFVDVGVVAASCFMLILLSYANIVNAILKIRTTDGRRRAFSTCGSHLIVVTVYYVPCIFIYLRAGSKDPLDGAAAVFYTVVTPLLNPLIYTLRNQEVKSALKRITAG
Method in brief: (§1)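 Each entry records the cell line, G-protein, co-transfected protein and tags used. Methods varied with the source, often transient luciferase assays in mammalian cell lines. A receptor–molecule pair is called responsive (active) if the original authors judged its signal statistically different from baseline and non-responsive (inactive) otherwise.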

OR10G3 (Homo sapiens) = biological target: T2, OR10G3 (Homo sapiens) (UniProt Q8NGC4)
T2 sequence (whole entry): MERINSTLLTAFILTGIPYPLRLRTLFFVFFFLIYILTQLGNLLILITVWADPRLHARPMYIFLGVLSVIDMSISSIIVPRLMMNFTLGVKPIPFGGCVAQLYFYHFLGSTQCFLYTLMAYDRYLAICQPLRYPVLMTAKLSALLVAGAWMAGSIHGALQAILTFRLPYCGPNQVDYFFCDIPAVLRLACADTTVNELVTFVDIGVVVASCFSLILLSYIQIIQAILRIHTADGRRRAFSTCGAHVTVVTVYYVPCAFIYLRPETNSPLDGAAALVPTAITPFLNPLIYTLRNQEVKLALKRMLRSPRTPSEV
Method in brief: as §1

OR10G4 (Homo sapiens) = biological target: T3, OR10G4 (Homo sapiens) (UniProt Q8NGN3)
T3 sequence (whole entry): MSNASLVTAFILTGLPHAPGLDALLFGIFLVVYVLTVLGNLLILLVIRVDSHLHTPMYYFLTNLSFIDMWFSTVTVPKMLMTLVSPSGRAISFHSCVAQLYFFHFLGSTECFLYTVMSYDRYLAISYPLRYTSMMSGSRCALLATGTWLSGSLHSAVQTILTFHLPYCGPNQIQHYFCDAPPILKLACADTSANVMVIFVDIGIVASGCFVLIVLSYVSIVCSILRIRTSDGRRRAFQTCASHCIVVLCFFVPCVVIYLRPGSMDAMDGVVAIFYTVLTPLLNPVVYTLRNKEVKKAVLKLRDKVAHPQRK
Method in brief: as §1

OR10G6 (Homo sapiens) = biological target: T4, OR10G6 (Homo sapiens) (UniProt Q8NH81)
T4 sequence (whole entry): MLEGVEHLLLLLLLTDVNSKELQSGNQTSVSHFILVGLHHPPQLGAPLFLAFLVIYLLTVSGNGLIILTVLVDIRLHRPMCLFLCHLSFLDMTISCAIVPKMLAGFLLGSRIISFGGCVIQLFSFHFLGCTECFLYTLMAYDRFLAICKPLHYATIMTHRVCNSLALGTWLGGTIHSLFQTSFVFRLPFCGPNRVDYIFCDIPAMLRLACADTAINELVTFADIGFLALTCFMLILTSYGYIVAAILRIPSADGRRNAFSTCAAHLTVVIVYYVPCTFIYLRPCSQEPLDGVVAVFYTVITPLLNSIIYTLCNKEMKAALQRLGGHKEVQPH
Method in brief: as §1

OR10G7 (Homo sapiens) = biological target: T5, OR10G7 (Homo sapiens) (UniProt Q8NGN6)
T5 sequence (whole entry): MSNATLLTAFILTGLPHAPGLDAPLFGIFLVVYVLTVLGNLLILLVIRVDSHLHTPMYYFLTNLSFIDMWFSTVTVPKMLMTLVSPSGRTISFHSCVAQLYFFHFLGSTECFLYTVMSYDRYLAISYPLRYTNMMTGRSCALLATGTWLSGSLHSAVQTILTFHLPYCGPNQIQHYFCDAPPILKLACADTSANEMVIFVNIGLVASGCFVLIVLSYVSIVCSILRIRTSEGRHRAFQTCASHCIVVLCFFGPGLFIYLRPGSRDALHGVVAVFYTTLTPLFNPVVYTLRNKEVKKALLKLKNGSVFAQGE
Method in brief: as §1

OR10G8 (Homo sapiens) = biological target: T6, OR10G8 (Homo sapiens) (UniProt Q8NGN5)
T6 sequence (whole entry): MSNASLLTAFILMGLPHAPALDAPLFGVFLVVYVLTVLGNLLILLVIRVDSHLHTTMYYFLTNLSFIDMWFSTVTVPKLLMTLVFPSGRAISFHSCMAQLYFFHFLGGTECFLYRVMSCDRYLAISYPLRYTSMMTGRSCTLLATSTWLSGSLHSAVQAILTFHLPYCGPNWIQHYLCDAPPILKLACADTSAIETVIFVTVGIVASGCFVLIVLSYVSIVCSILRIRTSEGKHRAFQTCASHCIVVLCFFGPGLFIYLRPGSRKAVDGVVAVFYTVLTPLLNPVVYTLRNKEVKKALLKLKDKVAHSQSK
Method in brief: as §1

OR10G9 (Homo sapiens) = biological target: T7, OR10G9 (Homo sapiens) (UniProt Q8NGN4)
T7 sequence (whole entry): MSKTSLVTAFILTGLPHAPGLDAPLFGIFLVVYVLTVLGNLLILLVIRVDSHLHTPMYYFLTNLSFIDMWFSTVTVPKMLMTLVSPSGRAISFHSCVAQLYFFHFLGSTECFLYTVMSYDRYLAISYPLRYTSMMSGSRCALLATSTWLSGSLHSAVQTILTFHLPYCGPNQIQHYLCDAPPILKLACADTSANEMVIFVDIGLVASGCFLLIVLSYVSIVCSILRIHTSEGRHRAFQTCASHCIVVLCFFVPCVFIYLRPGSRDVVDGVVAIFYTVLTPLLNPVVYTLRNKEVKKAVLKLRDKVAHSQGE
Method in brief: as §1

OR10H1 (Homo sapiens) = biological target: T8, OR10H1 (Homo sapiens) (UniProt Q9Y4A9)
T8 sequence (whole entry): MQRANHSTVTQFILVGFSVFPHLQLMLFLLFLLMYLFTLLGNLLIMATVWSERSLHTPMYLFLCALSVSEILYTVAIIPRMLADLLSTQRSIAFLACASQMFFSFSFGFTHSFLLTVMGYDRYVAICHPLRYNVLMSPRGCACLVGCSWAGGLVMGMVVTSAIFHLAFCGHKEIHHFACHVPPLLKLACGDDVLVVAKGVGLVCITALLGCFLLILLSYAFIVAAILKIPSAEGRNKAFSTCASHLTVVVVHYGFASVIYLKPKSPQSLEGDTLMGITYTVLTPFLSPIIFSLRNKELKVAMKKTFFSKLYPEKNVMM
Method in brief: as §1

OR10H2 (Homo sapiens) = biological target: T9, OR10H2 (Homo sapiens) (UniProt O60403)
T9 sequence (whole entry): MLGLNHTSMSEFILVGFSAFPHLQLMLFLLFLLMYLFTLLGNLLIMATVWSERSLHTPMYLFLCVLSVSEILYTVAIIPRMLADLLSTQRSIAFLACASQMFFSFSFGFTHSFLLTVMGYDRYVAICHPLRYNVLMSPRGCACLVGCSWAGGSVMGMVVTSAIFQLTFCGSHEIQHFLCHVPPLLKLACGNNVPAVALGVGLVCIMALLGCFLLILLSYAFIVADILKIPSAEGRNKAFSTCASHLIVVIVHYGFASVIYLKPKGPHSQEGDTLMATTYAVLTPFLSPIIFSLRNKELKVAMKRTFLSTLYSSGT
Method in brief: as §1

OR10H3 (Homo sapiens) = biological target: T10, OR10H3 (Homo sapiens) (UniProt O60404)
T10 sequence (whole entry): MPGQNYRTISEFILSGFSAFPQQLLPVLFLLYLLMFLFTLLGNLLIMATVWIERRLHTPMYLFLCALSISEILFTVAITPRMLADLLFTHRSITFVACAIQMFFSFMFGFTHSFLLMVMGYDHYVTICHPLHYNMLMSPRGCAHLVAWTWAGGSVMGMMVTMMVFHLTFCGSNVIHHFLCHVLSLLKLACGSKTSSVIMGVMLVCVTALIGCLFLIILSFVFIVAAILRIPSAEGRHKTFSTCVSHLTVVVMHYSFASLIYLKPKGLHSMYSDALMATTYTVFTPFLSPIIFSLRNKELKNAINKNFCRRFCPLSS
Method in brief: as §1

OR10H4 (Homo sapiens) = biological target: T11, OR10H4 (Homo sapiens) (UniProt Q8NGA5)
T11 sequence (whole entry): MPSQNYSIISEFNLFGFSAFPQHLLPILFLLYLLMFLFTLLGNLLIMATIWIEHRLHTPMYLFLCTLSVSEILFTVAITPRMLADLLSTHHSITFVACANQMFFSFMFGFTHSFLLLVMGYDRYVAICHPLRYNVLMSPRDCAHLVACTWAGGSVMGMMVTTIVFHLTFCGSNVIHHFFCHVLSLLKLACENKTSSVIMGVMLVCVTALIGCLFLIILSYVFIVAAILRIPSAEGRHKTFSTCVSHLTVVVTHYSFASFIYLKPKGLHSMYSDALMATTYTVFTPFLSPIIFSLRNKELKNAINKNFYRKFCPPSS
Method in brief: as §1

OR10H5 (Homo sapiens) = biological target: T12, OR10H5 (Homo sapiens) (UniProt Q8NGA6)
T12 sequence (whole entry): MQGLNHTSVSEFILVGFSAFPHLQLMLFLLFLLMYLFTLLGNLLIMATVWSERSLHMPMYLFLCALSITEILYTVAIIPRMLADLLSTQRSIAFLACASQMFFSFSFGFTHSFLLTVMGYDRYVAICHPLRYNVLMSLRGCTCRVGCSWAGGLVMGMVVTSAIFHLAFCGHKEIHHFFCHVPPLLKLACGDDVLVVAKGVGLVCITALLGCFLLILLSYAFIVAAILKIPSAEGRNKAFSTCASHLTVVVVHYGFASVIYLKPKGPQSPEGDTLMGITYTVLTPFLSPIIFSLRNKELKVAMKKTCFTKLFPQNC
Method in brief: as §1

OR10J1 (Homo sapiens) = biological target: T13, OR10J1 (Homo sapiens) (UniProt P30954)
T13 sequence (whole entry): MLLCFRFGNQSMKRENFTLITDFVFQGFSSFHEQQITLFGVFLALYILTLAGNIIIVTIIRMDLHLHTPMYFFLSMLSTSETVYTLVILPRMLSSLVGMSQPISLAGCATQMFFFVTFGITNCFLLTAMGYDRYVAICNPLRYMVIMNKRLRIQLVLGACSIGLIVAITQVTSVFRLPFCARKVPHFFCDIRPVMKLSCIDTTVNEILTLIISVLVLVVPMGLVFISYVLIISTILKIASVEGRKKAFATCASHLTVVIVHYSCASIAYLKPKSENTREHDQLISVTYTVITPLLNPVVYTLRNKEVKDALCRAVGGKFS
Method in brief: as §1

OR10J3 (Homo sapiens) = biological target: T14, OR10J3 (Homo sapiens) (UniProt Q5JRS4)
T14 sequence (whole entry): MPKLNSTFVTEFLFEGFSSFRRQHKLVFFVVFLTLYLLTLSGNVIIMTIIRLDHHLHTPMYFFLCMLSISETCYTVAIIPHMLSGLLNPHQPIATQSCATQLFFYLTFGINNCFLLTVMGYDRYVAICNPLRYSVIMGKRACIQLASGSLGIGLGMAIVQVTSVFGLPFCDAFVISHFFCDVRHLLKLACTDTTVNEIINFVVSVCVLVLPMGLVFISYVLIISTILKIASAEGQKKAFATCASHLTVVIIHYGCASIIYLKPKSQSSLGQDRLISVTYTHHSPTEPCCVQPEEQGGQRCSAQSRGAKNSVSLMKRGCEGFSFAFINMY
Method in brief: as §1

OR10J5 (Homo sapiens) = biological target: T15, OR10J5 (Homo sapiens) (UniProt Q8NHC4)
T15 sequence (whole entry): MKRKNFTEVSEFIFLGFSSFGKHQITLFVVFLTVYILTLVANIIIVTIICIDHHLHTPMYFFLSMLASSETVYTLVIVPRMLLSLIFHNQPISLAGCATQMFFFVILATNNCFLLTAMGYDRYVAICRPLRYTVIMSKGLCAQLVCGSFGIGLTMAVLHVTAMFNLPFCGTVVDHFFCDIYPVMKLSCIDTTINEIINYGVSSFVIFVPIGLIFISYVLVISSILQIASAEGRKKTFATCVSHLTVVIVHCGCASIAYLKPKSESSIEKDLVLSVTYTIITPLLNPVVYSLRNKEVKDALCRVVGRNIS
Method in brief: as §1

OR10K1 (Homo sapiens) = biological target: T16, OR10K1 (Homo sapiens) (UniProt Q8NGX5)
T16 sequence (whole entry): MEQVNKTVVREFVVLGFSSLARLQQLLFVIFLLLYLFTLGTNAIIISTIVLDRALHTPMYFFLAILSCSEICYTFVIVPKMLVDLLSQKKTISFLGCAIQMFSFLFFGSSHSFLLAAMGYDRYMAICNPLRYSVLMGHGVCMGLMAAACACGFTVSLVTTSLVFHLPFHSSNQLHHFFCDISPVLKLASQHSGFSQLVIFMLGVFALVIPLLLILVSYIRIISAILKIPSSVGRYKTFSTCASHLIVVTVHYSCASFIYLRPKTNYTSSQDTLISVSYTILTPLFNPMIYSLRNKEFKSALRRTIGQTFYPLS
Method in brief: as §1

OR10P1 (Homo sapiens) = biological target: T17, OR10P1 (Homo sapiens) (UniProt Q8NGE3)
T17 sequence (whole entry): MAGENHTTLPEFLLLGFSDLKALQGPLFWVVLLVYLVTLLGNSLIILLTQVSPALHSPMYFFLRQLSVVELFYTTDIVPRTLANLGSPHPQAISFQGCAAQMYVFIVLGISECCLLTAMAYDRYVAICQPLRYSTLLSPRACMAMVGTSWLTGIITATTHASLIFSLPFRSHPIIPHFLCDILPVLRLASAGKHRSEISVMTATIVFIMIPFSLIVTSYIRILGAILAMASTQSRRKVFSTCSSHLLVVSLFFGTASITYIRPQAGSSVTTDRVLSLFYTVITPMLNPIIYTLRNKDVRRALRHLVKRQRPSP
Method in brief: as §1

OR10Q1 (Homo sapiens) = biological target: T18, OR10Q1 (Homo sapiens) (UniProt Q8NGQ4)
T18 sequence (whole entry): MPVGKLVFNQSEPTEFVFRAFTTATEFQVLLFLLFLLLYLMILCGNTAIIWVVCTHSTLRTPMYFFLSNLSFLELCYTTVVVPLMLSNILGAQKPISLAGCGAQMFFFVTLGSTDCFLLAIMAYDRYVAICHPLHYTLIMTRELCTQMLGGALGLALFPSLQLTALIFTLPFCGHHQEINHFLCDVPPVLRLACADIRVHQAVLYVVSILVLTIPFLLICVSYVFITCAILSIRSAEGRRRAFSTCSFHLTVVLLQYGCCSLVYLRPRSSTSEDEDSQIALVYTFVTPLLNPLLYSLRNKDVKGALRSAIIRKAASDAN
Method in brief: as §1

Measured: odorant receptor agonist call

CC1=C(O)C(=O)C(C)O1 (stereo not drawn)
inactive: all assays above
